According to ChEMBL document CHEMBL1126989, “Synthesis and cytotoxicity of 1,6,7,8-substituted 2-(4'-substituted phenyl)-4-quinolones and related compounds: identification as antimitotic agents interacting with tubulin” (J Med Chem, 1993):
Values after ≈ are worked out from the molar mass of the structure shown.

Key:
Tubulin beta chain = Tubulin beta chain (Bos taurus, UniProt Q6B856); test: (§1) Inhibition of tubulin polymerization; type: functional
Outline: (§2)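 Bovine brain tubulin 1.0 mg/mL (10 μM) with 1.0 M repurified monosodium glutamate, 1.0 mM MgCl2, 4% DMSO and drug; preincubated 15 min at 37 °C, chilled, GTP added; turbidity at 350 nm after jump from 0 to 37 °C, followed 20 min.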

KB = test: Cytotoxicity in vitro expressed as 50% reduction in cell number after a 3-day incubation, in human epidermoid carcinoma KB cell line; type: functional, cell-based; conditions: 72 h
Outline: (§3)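 Cell lines adapted to antibiotic-free RPMI-1640 with 10% fetal calf serum; ca. 1×10^5 cells per well, overnight stabilization, then serial dilutions added, quadruplicate per concentration; medium-only controls. After 3-4 days, MTT added and incubated overnight; formazan dissolved in DMSO, absorbance at 570 nm. EC50 calculated from two data points bracketing 50% growth inhibition. Actinomycin as positive control.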

HCT-8 = test: Cytotoxicity in vitro expressed as 50% reduction in cell number after a 3-day incubation, in human ileocecal carcinoma HCT-8 cell line; type: functional, cell-based; conditions: HCT-8, 72 h; outline: as §3
RPMI-7951 = test: Cytotoxicity in vitro expressed as 50% reduction in cell number after a 3-day incubation, in human melanoma RPMI-7951 cell line; type: functional, cell-based; conditions: RPMI-7951, 72 h; outline: as §3
A549 = test: Cytotoxicity in vitro expressed as 50% reduction in cell number after a 3-day incubation, in human lung carcinoma A-549 cell line; type: functional, cell-based; conditions: A549, 72 h; outline: as §3
L1210 (1565) = test: Cytotoxicity in vitro expressed as 50% reduction in cell number after a 3-day incubation, in murine leukemia L-1210 cell line; type: functional, cell-based; conditions: Mus musculus, 72 h; outline: as §3
P388 = test: Cytotoxicity in vitro expressed as 50% reduction in cell number after a 3-day incubation, in murine leukemia P-388 cell line; type: functional, cell-based; conditions: Mus musculus, P388, 72 h; outline: as §3
COLO 205 [1] = test: Inhibition of in vitro cell growth which reduces cell growth to 50% of level at start of experiment in colon COLO-205 cell line (<-4 in one experiment, >-4 in other experiment); type: functional, Homo sapiens
Outline: (§4)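 NCI in vitro disease-oriented screen across about 60 human tumour cell lines. The value is the LC50-type level: the drug concentration that cuts cell number to 50% of the count at the start of the experiment. Values are averages of 2 assays.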

SF-539 [2] = test: Inhibition of in vitro cell growth which reduces cell growth to level at start of experiment in CNS SF-539 cell line; type: functional, Homo sapiens
HCC 2998 [3] = test: Inhibition of in vitro cell growth which reduces cell growth to level at start of experiment in colon HCC2998 cell line; type: functional, Homo sapiens
Tubulin (Bos taurus) [4] = biological target: T1, Tubulin (Bos taurus) (UniProt Q6B856+Q862L2+Q862F3); test: Percentage inhibition of colchicine binding(10:1 ratio of inhibitor: colchicine); type: protein assay; conditions: concentration not given here
KM-20L2 [5] = test: (§5) Inhibition of in vitro cell growth which reduces cell growth to level at start of experiment in colon KM-20L2 cell line; type: functional, Homo sapiens
KM-20L2 [6] = test: (§6) Inhibition of in vitro cell growth which reduces cell growth to 50% of level at start of experiment in colon KM-20L2 cell line; type: functional, Homo sapiens; outline: as §4
COLO 205 [7] = test: Inhibition of in vitro cell growth which reduces cell growth to level at start of experiment in colon COLO-205 cell line; type: functional, Homo sapiens
HT-29 [8] = test: Inhibition of in vitro cell growth which reduces cell growth to level at start of experiment in colon HT-29 cell line; type: functional, Homo sapiens
Tubulin (Bos taurus) [9] = biological target: T1, Tubulin (Bos taurus); test: Percentage inhibition of colchicine binding(1:1 ratio of inhibitor: colchicine); type: protein assay; conditions: concentration not given here
HCC 2998 [10] = test: Inhibition of in vitro cell growth which reduces cell growth to 50% of level at start of experiment in colon HCC2998 cell line; type: functional, Homo sapiens; outline: as §4
SF-539 [11] = test: Inhibition of in vitro cell growth which reduces cell growth to 50% of level at start of experiment in CNS SF-539 cell line(<-4 in one experiment, >-4 in other experiment); type: functional, Homo sapiens; outline: as §4
HT-29 [12] = test: Inhibition of in vitro cell growth which reduces cell growth to 50% of level at start of experiment in colon HT-29 cell line; type: functional, Homo sapiens; outline: as §4
Tubulin = test: as §1; type: functional; outline: as §2
[13] = Percentage inhibition of colchicine binding(1: 1 ratio of inhibitor: colchicine); type: functional; conditions: concentration not given here
Tubulin (Bos taurus) [14] = biological target: T1, Tubulin (Bos taurus); test: Percentage inhibition of colchicine binding by derivatives of 2-phenyl-4-quinolone at the ratio of 10:1; type: protein assay; conditions: concentration not given here
SF-539 [15] = test: Inhibition of in vitro cell growth which reduces cell growth to 50% of level at start of experiment in CNS SF-539 cell line; type: functional, Homo sapiens; outline: as §4
[16] = as §5; type: functional, Homo sapiens
[17] = as §6; type: functional, Homo sapiens; outline: as §4
COLO 205 [18] = test: Inhibition of in vitro cell growth which reduces cell growth to 50% of level at start of experiment in colon COLO-205 cell line; type: functional, Homo sapiens; outline: as §4
Tubulin (Bos taurus) [19] = biological target: T1, Tubulin (Bos taurus); test: Percentage inhibition of colchicine binding by derivatives of 2-phenyl-4-quinolone at the ratio of 1:1; type: protein assay; conditions: concentration not given here

Chain of Tubulin beta chain (Q6B856 whole entry): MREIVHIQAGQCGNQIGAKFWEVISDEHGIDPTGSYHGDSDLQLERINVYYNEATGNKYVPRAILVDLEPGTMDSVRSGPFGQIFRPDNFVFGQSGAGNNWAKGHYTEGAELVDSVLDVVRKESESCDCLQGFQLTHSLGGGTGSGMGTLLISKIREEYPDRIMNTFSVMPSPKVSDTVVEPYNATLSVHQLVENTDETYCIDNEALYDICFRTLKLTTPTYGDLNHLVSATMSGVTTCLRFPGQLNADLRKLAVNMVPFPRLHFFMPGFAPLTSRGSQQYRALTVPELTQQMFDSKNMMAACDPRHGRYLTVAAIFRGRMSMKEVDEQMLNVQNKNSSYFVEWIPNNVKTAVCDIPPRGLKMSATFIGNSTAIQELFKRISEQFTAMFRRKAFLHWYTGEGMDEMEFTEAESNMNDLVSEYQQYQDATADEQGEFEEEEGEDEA

IC50 (Tubulin beta chain) [µM] | Compound | EC50 (KB) [µg/mL] | EC50 (HCT-8) [µg/mL] | EC50 (RPMI-7951) [µg/mL] | EC50 (A549) [µg/mL] | EC50 (L1210 (1565)) [µg/mL] | EC50 (P388) [µg/mL] | further results
3.3 | Oc1cc(-c2ccccc2)nc2ccc(F)cc12 | < 0.01 | 1.36 (≈ 5.68 µM) | 0.53 (≈ 2.22 µM) | 0.38 (≈ 1.59 µM) | < 0.01 | 0.08 (≈ 0.334 µM) | –
– | CCOc1cc(-c2ccccc2)nc2ccccc12 | 6.7 (≈ 26.9 µM) | > 10 | – | > 10 | > 10 | 6 (≈ 24.1 µM) | –
– | c1ccc(COc2cc(-c3ccccc3)nc3ccccc23)cc1 | 1.6 (≈ 5.14 µM) | > 10 | – | > 10 | > 10 | > 10 | –
4.8 | COc1ccc2c(O)cc(-c3ccccc3)nc2c1 | 0.53 (≈ 2.11 µM) | 4.86 (≈ 19.3 µM) | 0.43 (≈ 1.71 µM) | 0.73 (≈ 2.91 µM) | 0.57 (≈ 2.27 µM) | 0.67 (≈ 2.67 µM) | –
> 40 | Cn1c(-c2ccccc2)cc(=O)c2ccccc21 | > 10 | > 10 | > 10 | > 10 | > 10 | > 10 | –
– | Oc1cc(-c2ccccc2)nc2cc(Cl)ccc12 | < 0.1 | 0.45 (≈ 1.76 µM) | < 0.1 | 2.89 (≈ 11.3 µM) | < 0.1 | < 0.1 | –
– | Oc1cc(-c2ccccc2)nc2ccccc12 | 0.09 (≈ 0.407 µM) | 0.8 (≈ 3.62 µM) | 0.37 (≈ 1.67 µM) | 0.5 (≈ 2.26 µM) | 0.06 (≈ 0.271 µM) | 0.08 (≈ 0.362 µM) | IC50 (Tubulin): 7.3 µM
3.4 | Oc1ccc2c(O)cc(-c3ccccc3)nc2c1 | 0.55 (≈ 2.32 µM) | > 10 | 0.52 (≈ 2.19 µM) | 0.81 (≈ 3.41 µM) | 0.45 (≈ 1.9 µM) | 0.81 (≈ 3.41 µM) | –
– | COCOc1ccc(-c2cc(=O)c3ccccc3n2C)cc1 | – | – | – | – | > 10 | > 10 | –
– | COc1cc(-c2ccccc2)nc2ccccc12 | > 10 | > 10 | – | > 10 | > 10 | 4.5 (≈ 19.1 µM) | –
11 | Oc1cc(-c2ccccc2)nc2c(F)cccc12 | 0.53 (≈ 2.22 µM) | 0.04 (≈ 0.167 µM) | 0.38 (≈ 1.59 µM) | 0.61 (≈ 2.55 µM) | 0.67 (≈ 2.8 µM) | 0.78 (≈ 3.26 µM) | –
16 | Oc1ccc2nc(-c3ccccc3)cc(O)c2c1 | 0.41 (≈ 1.73 µM) | 7.75 (≈ 32.7 µM) | 3.92 (≈ 16.5 µM) | 8.14 (≈ 34.3 µM) | 0.83 (≈ 3.5 µM) | 2.86 (≈ 12.1 µM) | –
– | Oc1cc(-c2ccccc2)nc2c(O)cccc12 | > 10 | > 10 | > 10 | > 10 | > 10 | > 10 | –
> 40 | COc1cccc2c(O)cc(-c3ccccc3)nc12 | 5.05 (≈ 20.1 µM) | 0.55 (≈ 2.19 µM) | > 10 | 6.77 (≈ 26.9 µM) | 7.68 (≈ 30.6 µM) | > 10 | –
– | COc1ccc(/C=C\c2cc(OC)c(OC)c(OC)c2)cc1O | – | – | – | – | – | – | inhibition [13]: 97%
– | CS(=O)(=O)Oc1cc(-c2ccccc2)nc2ccccc12 | 2.8 (≈ 9.35 µM) | 5.6 (≈ 18.7 µM) | – | 6.21 (≈ 20.7 µM) | 6.04 (≈ 20.2 µM) | > 10 | –
– | CC(C)Oc1cc(-c2ccccc2)nc2ccccc12 | 4.2 (≈ 15.9 µM) | > 10 | – | > 10 | > 10 | > 10 | –
– | CCCCOc1cc(-c2ccccc2)nc2ccccc12 | 3.8 (≈ 13.7 µM) | > 10 | – | > 10 | > 10 | > 10 | –
– | CCCOc1cc(-c2ccccc2)nc2ccccc12 | 4.5 (≈ 17.1 µM) | > 10 | – | > 10 | > 10 | 6.9 (≈ 26.2 µM) | –
– | CN(C)CCOc1cc(-c2ccccc2)nc2ccccc12 | > 4 | > 10 | – | > 10 | > 10 | > 10 | –
– | Cc1ccc2nc(-c3ccccc3)cc(O)c2c1 | 0.55 (≈ 2.34 µM) | 0.9 (≈ 3.83 µM) | 0.53 (≈ 2.25 µM) | 0.53 (≈ 2.25 µM) | 0.72 (≈ 3.06 µM) | 0.49 (≈ 2.08 µM) | –
– | Cn1c(-c2ccc(O)cc2)cc(=O)c2ccccc21 | > 10 | 5.71 (≈ 22.7 µM) | > 10 | > 10 | > 10 | > 10 | IC50 (Tubulin): > 40 µM
– | CC(C)COc1cc(-c2ccccc2)nc2ccccc12 | > 4 | > 10 | – | > 10 | > 10 | > 10 | –

Compound | IC50 (Tubulin beta chain) [µM] | EC50 (KB) [µg/mL] | EC50 (HCT-8) [µg/mL] | EC50 (RPMI-7951) [µg/mL] | EC50 (A549) [µg/mL] | EC50 (L1210 (1565)) [µg/mL] | EC50 (P388) [µg/mL] | further results
Oc1cc(-c2ccccc2)nc2cc(F)ccc12 | 3.7 | < 0.1 | 3.45 (≈ 14.4 µM) | 0.37 (≈ 1.55 µM) | 0.96 (≈ 4.01 µM) | 0.16 (≈ 0.669 µM) | 0.29 (≈ 1.21 µM) | LC50 (COLO 205 [1]): -4; TGI (SF-539 [2]): -6; TGI (HCC 2998 [3]): -5.6; inhibition (Tubulin (Bos taurus) [4]): 34%; TGI (KM-20L2 [5]): -6.3; LC50 (KM-20L2 [6]): -5.6; TGI (COLO 205 [7]): -6.1; TGI (HT-29 [8]): -5.6; inhibition (Tubulin (Bos taurus) [9]): 7%; LC50 (HCC 2998 [10]): >-4; LC50 (SF-539 [11]): >-4; LC50 (HT-29 [12]): >-4
Oc1cc(-c2ccccc2)nc2ccc(Cl)cc12 | 3.2 | 0.49 (≈ 1.92 µM) | 0.7 (≈ 2.74 µM) | 0.64 (≈ 2.5 µM) | 0.51 (≈ 1.99 µM) | 0.5 (≈ 1.96 µM) | 0.84 (≈ 3.29 µM) | inhibition (Tubulin (Bos taurus) [14]): 21%; LC50 (SF-539 [15]): >-4; TGI (SF-539 [2]): -5.4; TGI (HCC 2998 [3]): -5; TGI [16]: -5.4; LC50 [17]: -4; LC50 (COLO 205 [18]): -4; inhibition (Tubulin (Bos taurus) [19]): 6%; TGI (COLO 205 [7]): -5.6; TGI (HT-29 [8]): -4.9; LC50 (HCC 2998 [10]): >-5; LC50 (HT-29 [12]): >-4
COc1cc([C@@H]2c3cc4c(cc3[C@H](O)[C@H]3COC(=O)[C@H]23)OCO4)cc(OC)c1OC [PODOFILOX] | 1.3 | – | – | – | – | – | – | –
COc1ccc2nc(-c3ccccc3)cc(O)c2c1 | 2.7 | 0.08 (≈ 0.318 µM) | 1 (≈ 3.98 µM) | 0.36 (≈ 1.43 µM) | 0.19 (≈ 0.756 µM) | 0.06 (≈ 0.239 µM) | 0.33 (≈ 1.31 µM) | LC50 (SF-539 [15]): -4.4; TGI (SF-539 [2]): -6.2; TGI (HCC 2998 [3]): -6.2; inhibition (Tubulin (Bos taurus) [4]): 53%; TGI (KM-20L2 [5]): -5.9; LC50 (KM-20L2 [6]): -4.6; LC50 (COLO 205 [18]): -4.4; TGI (COLO 205 [7]): -6.1; TGI (HT-29 [8]): -6.1; inhibition (Tubulin (Bos taurus) [9]): 8%; LC50 (HCC 2998 [10]): >-4; LC50 (HT-29 [12]): >-4
